One data set has as its system L1210. The experiment in a line: Concentration of compound required to inhibit the cellular protein biosynthesis by 50%. The data set is classed as functional, cell-based. The note with it: Mus musculus. Put shortly:
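Murine L1210 leukemia cells grown in RPMI 1640 with 5% fetal calf serum, penicillin/streptomycin, 37 °C, 5% CO2, passaged every 2–3 days. Log-phase cells seeded at final 0.05×10^6 cells/mL and exposed 48 h. Growth inhibition read as cellular protein content; EC50 = concentration giving 50% inhibition. At least four runs, mean ± SEM.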

For a further data set, the species on record is Equus caballus. The experiment in a line: (§1) Concentration of substrate at which the amount of total cytochrome c reduction is decreased by 10%. The data set is classed as functional. The method, boiled down: (§2)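 NADH dehydrogenase substrate assay: decrease in enzymatic cytochrome c reduction at low NADH. Mixture of […], 0–200 μM compound, 10 μM NADH, 0.125 units/mL NADH dehydrogenase, 50 μg/mL SOD, 0.50 M HEPES pH 7.4. IC10 = substrate concentration reducing total cytochrome c reduction by 10%.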

The nature of data set [1]: (§3) Activity of NADH dehydrogenase was determined. The data set is classed as functional. Put shortly:
(§4)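 Enzymatic NADH oxidation stimulated by compound: reaction with 100 μM test compound, 100 μM NADH, NADH dehydrogenase at the stated activity, in 0.05 M HEPES pH 7.4.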

Data set [2] relates to P388. Kind of data set: (§5) Ratio of medium survival time of the treated to the control mice at the dose of 100 (mg/kg). Type of data set: functional, Mus musculus.
The test system of data set [3] is P388. The experiment in a line: Ratio of medium survival time of the treated to the control mice at the dose of 50 (mg/kg). The data set is classed as functional, Mus musculus.
A short description of data set [4]: Ratio of toxic deaths/survivors 7 days after the day 5 injection as a measure of drug toxicity at the dose of 100 (mg/kg). The data set is classed as organism-based. The note with it: in vivo, 168 h. Put shortly: (§6)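 P388 leukemia model in (BALB/c × DBA/2) F1 mice, 10^6 cells ip on day 0. Toxicity was scored as toxic deaths/survivors 7 days after the day-5 injection.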

Data set [5] is described as follows: NADH oxidation by the compound was determined. The data set is classed as functional. Put shortly: as §4
Data set [6] can be described thus: Ratio of toxic deaths/survivors 7 days after the day 5 injection as a measure of drug toxicity at the dose of 50 (mg/kg). The data set is classed as organism-based. The note with it: in vivo, 168 h. The method, boiled down:
as §6

Data set [7] deals with P388. Kind of data set: ratio of medium survival time of the treated to the control mice at the dose of 25 (mg/kg). The data set is classed as functional, Mus musculus.
Data set [8] in a line: Ratio of toxic deaths/survivors 7 days after the day 5 injection as a measure of drug toxicity at the dose of 25 (mg/kg). Type of data set: organism-based. As to conditions: in vivo, 168 h. Put shortly: as §6
In data set [9] the target is NADH-ubiquinone oxidoreductase chain 4 (Homo sapiens) (UniProt P03905). Described as §1. Type of data set: functional. Put shortly:
as §2

Data set [10] shares this target. Described as §3. The data set is classed as functional. Put shortly: as §4
The subject of data set [11] is P388. The experiment in a line: ratio of medium survival time of the treated to the control mice at the dose of 12.50 (mg/kg). The data set is classed as functional, Mus musculus.
Data set [12] relates to P388. Kind of data set: ratio of medium survival time of the treated to the control mice at the dose of 3.12 (mg/kg). Type of data set: functional, Mus musculus.
Data set [13] concerns P388. The experiment in a line: ratio of medium survival time of the treated to the control mice at the dose of 6.25 (mg/kg). Type of data set: functional, Mus musculus.
Data set [14] is described as follows: Ratio of toxic deaths/survivors 7 days after the day 5 injection as a measure of drug toxicity at the dose of 12.50 (mg/kg). The data set is classed as functional. Put shortly:
as §6

Data set [15] in a line: Ratio of toxic deaths/survivors 7 days after the day 5 injection as a measure of drug toxicity at the dose of 6.25 (mg/kg). The data set is classed as functional. Put shortly: as §6
Data set [16] in a line: Ratio of toxic deaths/survivors 7 days after the day 5 injection as a measure of drug toxicity at the dose of 3.12 (mg/kg). Type of data set: functional. The method, boiled down:
as §6

The test system of data set [17] is Mus musculus. The description is as §5. The data set is classed as functional.
Data set [18] is described as follows: Ratio of toxic deaths/survivors 7 days after the day 5 injection as a measure of drug toxicity at the dose of 200 (mg/kg). The data set is classed as organism-based. As to conditions: in vivo, 168 h. The method, boiled down:
as §6

Data set [19] relates to Mus musculus. Kind of data set: Ratio of medium survival time of the treated to the control mice at the dose of 200 (mg/kg). Type of data set: functional.
Data set [20] concerns P388. Kind of data set: ratio of medium survival time of the treated to the control mice at the dose of 50 (mg/kg). Type of data set: functional, Mus musculus.
A short description of data set [21]: Ratio of toxic deaths/survivors 7 days after the day 5 injection as a measure of drug toxicity. The note with it: 168 h. Put shortly:
as §6

Chain of NADH-ubiquinone oxidoreductase chain 4 (Homo sapiens) (P03905 whole entry, looked up): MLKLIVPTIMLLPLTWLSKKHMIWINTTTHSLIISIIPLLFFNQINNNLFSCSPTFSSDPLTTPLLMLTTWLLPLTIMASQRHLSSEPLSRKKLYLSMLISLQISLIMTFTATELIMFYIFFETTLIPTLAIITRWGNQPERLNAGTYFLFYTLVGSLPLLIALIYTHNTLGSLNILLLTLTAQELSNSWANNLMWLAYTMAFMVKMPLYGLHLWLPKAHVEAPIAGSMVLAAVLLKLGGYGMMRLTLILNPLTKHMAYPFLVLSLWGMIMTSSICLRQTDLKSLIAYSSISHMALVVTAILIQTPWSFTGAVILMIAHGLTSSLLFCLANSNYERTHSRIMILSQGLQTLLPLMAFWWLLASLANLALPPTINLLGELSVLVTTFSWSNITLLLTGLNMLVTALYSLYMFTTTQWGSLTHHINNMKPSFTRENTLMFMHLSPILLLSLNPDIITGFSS

The compound `NCCCNc1ccc2ncnc3c2c1C(=O)c1ccccc1-3` gave an EC50 with L1210 of 546 nM. This compound also came in with a 10% effect concentration (IC10) in the data set listed under Equus caballus greater than 300000 nM. The Activity was found to be 0.75 U/mL in data set [1] and 4.7 µM/min in [5]. Besides, the T/C in the data set on P388 [2] and with P388 [3] was 127% each time. In addition, the ToxD/Surv worked out at 4 in data set [4] and 7 in data set [6].
For `NCCNc1ccc2ncnc3c2c1C(=O)c1ccccc1-3`, the midpoint of the response in the data set with L1210, the EC50, lay at 379 nM. The compound further showed a 10% effect concentration (IC10) in the data set listed under Equus caballus greater than 300000 nM. Further, the Activity in [1] came out at 0.75 U/mL; in data set [5], 4.5 µM/min. The T/C in the data set on P388 [3] came to 150%; in the data set with P388 [7], 140%. In addition, the ToxD/Surv in data set [8] and in data set [6] was 7 each time.
With `O=C1c2ccccc2C(=O)c2c(NCCNCCO)ccc(NCCNCCO)c21` [AMETANTRONE], the concentration giving a half-maximal response (EC50) in the data set with L1210 stood at 275 nM. Further, in data set [9], the concentration for an effect of 10% (IC10) is 114000 nM. In data set [10], the Activity amounted to 0.75 units ml-1. Further, the T/C worked out at 300% in the data set with P388 [11], 190% with P388 [12] and 210% in the data set on P388 [13]. The ToxD/Surv in data set [14], in data set [15] and in data set [16] was 6 throughout. The Oxidation in data set [5] came out at 8.8 µM/min.
In the case of `COc1cccc2c1C(=O)c1c(O)c3c(c(O)c1C2=O)C[C@@](O)(C(=O)CO)C[C@@H]3O[C@H]1C[C@H](N)[C@H](O)[C@H](C)O1`, the Activity in data set [10] came to 0.15 units ml-1. The compound also showed an Oxidation in data set [5] of 30.1 µM/min.
In the case of `CCN(CC)CCNc1ccc2ncnc3c2c1C(=O)c1ccccc1-3`, a half-maximal response with L1210 (EC50) required 460 nM. In addition, the IC10 in the data set filed under Equus caballus is greater than 300000 nM. The Activity amounted to 0.75 U/mL in data set [1] and 7 µM/min in [5]. Besides, the T/C worked out at 180% with P388 [2] and 140% in the data set with P388 [3]. The values for the ToxD/Surv in data set [4] and in data set [6] were 7 and 5, respectively.
In the case of `Nc1ccc2ncnc3c2c1C(=O)c1ccccc1-3`, the EC50 in the data set on L1210 is 945 nM. Moreover, the T/C in the data set on Mus musculus [17] and in the data set on Mus musculus [19] was 100% each time. Moreover, the ToxD/Surv in data set [4] and in data set [18] was 0 throughout.
As for `COc1cccc2c1C(=O)c1c(O)c3c(c(O)c1C2=O)C[C@@](O)(C(C)=O)C[C@@H]3O[C@H]1C[C@H](N)[C@H](O)[C@H](C)O1`, the concentration for an effect of 10% (IC10) in data set [9] (Equus caballus) came to 2000 nM. The Activity in data set [10] worked out at 0.15 units ml-1. For the same compound, the Oxidation in [5] is 33 µM/min.
Turning to `CNCCNc1ccc2ncnc3c2c1C(=O)c1ccccc1-3`, in the data set on L1210, the half-maximal effective concentration (EC50) worked out at 268 nM. For the same compound, the 10% effect concentration (IC10) in the data set filed under Equus caballus is greater than 300000 nM. Further, the Activity amounted to 0.75 U/mL in data set [1] and 7.6 µM/min in [5]. The values for the T/C with P388 [2] and with P388 [3] were 164% and 146%, respectively. For the same compound, the ToxD/Surv in data set [4] and in data set [6] was 6 throughout.
On to `CN(C)CCNc1ccc2ncnc3c2c1C(=O)c1ccccc1-3`, for which, in the data set on L1210, the half-maximal effective concentration (EC50) worked out at 203 nM. In addition, in the data set filed under Equus caballus, the concentration for an effect of 10% (IC10) is greater than 300000 nM. Moreover, the Activity in [1] was found to be 0.75 U/mL; in data set [5], 6.5 µM/min. The T/C is given as 209% in the data set with P388 [2] and 155% with P388 [20]. In addition, the ToxD/Surv in data set [4] and in data set [6] was 6 in each case.
In the data set on L1210, `O=C1c2ccccc2-c2ncnc3ccc(NCCNCCO)c1c23` returned an EC50 of 296 nM. In addition, the IC10 in data set [9] (Equus caballus) was greater than 300000 nM. For the same compound, the Activity in data set [1] was found to be 0.75 U/mL; in data set [5], 7.4 µM/min. Also, the T/C in the data set with P388 [2] is reported as 255%; in the data set with P388 [3], 173%. In addition, the ToxD/Surv in data set [21] is given as 7.

These data come from ChEMBL document CHEMBL1126673, “6-[(aminoalkyl)amino]-substituted 7H-benzo[e]perimidin-7-ones as novel antineoplastic agents. Synthesis and biological evaluation” (J Med Chem, 1993).
